The results in this text go back to ChEMBL document CHEMBL4706770, “SD-91 as A Potent and Selective STAT3 Degrader Capable of Achieving Complete and Long-Lasting Tumor Regression” (ACS Med Chem Lett, 2021).

The target in experiment [1] is T1, Signal transducer and activator of transcription 6 (Homo sapiens) (UniProt P42226).
T1 sequence (whole entry): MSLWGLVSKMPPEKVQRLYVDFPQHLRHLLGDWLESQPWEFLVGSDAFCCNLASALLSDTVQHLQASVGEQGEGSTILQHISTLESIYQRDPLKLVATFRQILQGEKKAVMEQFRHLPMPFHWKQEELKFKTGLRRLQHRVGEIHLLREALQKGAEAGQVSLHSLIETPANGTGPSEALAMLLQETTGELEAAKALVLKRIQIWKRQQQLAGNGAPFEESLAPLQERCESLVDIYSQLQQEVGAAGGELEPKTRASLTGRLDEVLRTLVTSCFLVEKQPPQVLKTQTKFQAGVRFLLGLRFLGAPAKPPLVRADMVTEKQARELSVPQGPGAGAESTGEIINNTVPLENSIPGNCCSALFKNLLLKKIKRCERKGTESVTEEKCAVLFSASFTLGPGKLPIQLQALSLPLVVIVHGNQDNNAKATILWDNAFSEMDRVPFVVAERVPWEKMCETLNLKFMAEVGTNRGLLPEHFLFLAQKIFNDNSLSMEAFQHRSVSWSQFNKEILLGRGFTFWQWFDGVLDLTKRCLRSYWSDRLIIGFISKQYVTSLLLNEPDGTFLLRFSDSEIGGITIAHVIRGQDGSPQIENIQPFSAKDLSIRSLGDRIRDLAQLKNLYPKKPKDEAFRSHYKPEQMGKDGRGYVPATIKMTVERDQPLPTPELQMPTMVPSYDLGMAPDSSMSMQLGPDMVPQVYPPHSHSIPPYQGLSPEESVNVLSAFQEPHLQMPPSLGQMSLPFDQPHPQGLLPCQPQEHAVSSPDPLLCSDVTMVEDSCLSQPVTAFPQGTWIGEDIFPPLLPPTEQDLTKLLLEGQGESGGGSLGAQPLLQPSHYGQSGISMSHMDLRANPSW
Kind of experiment: Induction of STAT6 degradation in human SU-DHL-1 cells at 0.25 to 100 uM incubated for 14 hrs by Western blot analysis. Format: cell-based. The note with it: dose 0.25-100 µM. On the technique in general: In western blotting, separated proteins are transferred to a membrane and probed.

Experiment [2] has as its target T2, Signal transducer and activator of transcription 5A (Homo sapiens) (UniProt P42229).
T2 sequence (whole entry): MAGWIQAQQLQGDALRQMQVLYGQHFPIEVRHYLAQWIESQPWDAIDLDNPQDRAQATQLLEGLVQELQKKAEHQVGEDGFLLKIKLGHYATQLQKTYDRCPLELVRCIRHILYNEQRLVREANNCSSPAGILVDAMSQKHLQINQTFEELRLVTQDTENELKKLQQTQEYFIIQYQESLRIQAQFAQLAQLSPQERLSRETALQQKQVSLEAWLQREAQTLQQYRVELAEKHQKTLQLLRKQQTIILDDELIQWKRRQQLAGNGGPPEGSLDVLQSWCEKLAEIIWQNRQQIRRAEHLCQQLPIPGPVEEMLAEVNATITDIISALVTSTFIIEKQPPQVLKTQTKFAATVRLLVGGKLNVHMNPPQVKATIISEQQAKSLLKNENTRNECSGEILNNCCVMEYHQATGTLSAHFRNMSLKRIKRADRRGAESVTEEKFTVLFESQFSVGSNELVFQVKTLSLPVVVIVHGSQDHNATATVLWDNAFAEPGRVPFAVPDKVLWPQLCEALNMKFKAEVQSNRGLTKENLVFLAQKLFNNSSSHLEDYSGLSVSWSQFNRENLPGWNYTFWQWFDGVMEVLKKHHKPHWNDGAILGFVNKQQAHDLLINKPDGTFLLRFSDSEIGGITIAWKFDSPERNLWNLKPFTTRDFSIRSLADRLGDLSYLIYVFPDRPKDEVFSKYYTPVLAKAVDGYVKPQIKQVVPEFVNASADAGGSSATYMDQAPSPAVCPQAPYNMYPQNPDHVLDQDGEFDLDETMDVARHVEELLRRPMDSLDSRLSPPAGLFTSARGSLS
Nature of the experiment: Induction of STAT5 degradation in human SU-DHL-1 cells at 0.25 to 100 uM incubated for 14 hrs by Western blot analysis. The note with it: dose 0.25-100 µM. Format: cell-based.

For experiment [3], the target named is T1, Signal transducer and activator of transcription 6 (Homo sapiens). Kind of experiment: Induction of STAT6 degradation in human MOLM16 cells at 0.25 to 100 uM incubated for 4 hrs by Western blot analysis. Format: cell-based. The note with it: dose 0.25-100 µM. An outline of the steps:
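Cells treated 4 h with compounds across 25 nM to 100 μM; STAT proteins detected by Western blot with GAPDH as loading control; STAT3 DC50 estimated by densitometry of STAT3 relative to GAPDH. Applies to MOLM-16 for all STATs, and to SU-DHL-1 and SUP-M2 for STAT3.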

The target of experiment [4] is T3, Signal transducer and activator of transcription 1-alpha/beta (Homo sapiens) (UniProt P42224).
T3 sequence (whole entry): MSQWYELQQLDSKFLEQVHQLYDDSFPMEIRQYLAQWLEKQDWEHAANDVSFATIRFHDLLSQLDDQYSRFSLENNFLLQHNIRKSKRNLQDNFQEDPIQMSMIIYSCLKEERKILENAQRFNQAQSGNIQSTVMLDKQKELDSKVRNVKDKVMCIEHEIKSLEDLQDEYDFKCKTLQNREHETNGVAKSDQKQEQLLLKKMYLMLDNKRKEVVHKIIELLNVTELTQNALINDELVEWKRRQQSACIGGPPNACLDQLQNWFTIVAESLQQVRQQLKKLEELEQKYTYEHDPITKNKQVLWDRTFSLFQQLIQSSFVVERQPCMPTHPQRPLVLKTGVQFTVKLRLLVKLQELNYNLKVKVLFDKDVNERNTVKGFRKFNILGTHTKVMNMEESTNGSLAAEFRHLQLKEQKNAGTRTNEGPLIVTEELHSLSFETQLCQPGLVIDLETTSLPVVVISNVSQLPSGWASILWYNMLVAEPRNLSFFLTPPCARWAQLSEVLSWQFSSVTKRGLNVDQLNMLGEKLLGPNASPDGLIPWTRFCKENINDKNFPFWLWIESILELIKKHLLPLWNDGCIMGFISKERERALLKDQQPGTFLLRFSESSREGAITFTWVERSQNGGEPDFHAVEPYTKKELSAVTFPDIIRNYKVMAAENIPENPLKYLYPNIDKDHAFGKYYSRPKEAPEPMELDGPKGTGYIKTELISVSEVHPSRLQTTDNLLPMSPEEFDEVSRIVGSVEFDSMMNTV
Nature of the experiment: Induction of STAT1 degradation in human MOLM16 cells at 0.25 to 100 uM incubated for 4 hrs by Western blot analysis. Format: cell-based. The note with it: dose 0.25-100 µM. An outline of the steps: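 MOLM-16 cells treated for 4 h over 25 nM to 100 μM. STAT proteins assessed by Western blot with GAPDH as loading control.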

The nature of experiment [5]: Antiproliferative activity against human MOLM-16 cells assessed as cell growth inhibition incubated for 4 days by CellTiter-Glo asssay. The note with it: MOLM16, 96 h. Format: functional, cell-based. The method in brief:
(§1)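 Growth inhibition tested in MOLM-16 acute leukemia and SU-DHL-1 and SUP-M2 lymphoma cell lines.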
A general note: In ATP-based viability assays light output follows the ATP content of the culture.

A short description of experiment [6]: Antiproliferative activity against human SUP-M2 cells assessed as cell growth inhibition incubated for 4 days by CellTiter-Glo asssay. Format: functional, cell-based, SUPM2. The note with it: SUP-M2, 96 h. The method in brief:
as §1

Experiment [7] concerns the target T1, Signal transducer and activator of transcription 6 (Homo sapiens). Kind of experiment: Induction of STAT6 degradation in human SUP-M2 cells at 0.25 to 100 uM incubated for 14 hrs by Western blot analysis. The note with it: SUPM2, dose 0.25-100 µM. The experiment is classed as cell-based.

Molecules are shown by their SMILES. pIC50: −log10 of the molar value. Activity calls are given as the source filed them. No cut-off for these calls is given here.

For the molecule `CC(=O)N1CC[C@H]2CC[C@@H](C(=O)N[C@@H](CCC(N)=O)C(=O)NC(c3ccccc3)c3ccccc3)N2C(=O)[C@@H](NC(=O)c2cc3cc(C(F)(F)P(=O)(O)O)ccc3[nH]2)C1`, the result in experiment [1], in experiment [2], in experiment [3], in experiment [4] and in experiment [7] was inactive. The negative-log IC50 (pIC50) in experiment [5] and in experiment [6] was less than 5.00 each time.
For `CC(=O)N1CC[C@H]2CC[C@@H](C(=O)N[C@@H](CCC(N)=O)C(=O)NC(c3ccccc3)c3ccccc3)N2C(=O)[C@@H](NC(=O)c2cc3cc(C(=O)P(=O)(O)O)ccc3[nH]2)C1`, the result in experiment [1], in experiment [2], in experiment [3], in experiment [4] and in experiment [7] was inactive. Also, the pIC50 in experiment [5] and in experiment [6] was less than 5.00 each time.
`NC(=O)CC[C@H](NC(=O)[C@@H]1CC[C@@H]2CCN(C(=O)CCCCCC#Cc3cccc4c3CN(C3CCC(=O)NC3=O)C4=O)C[C@H](NC(=O)c3cc4cc(C(=O)P(=O)(O)O)ccc4[nH]3)C(=O)N21)C(=O)NC(c1ccccc1)c1ccccc1` (stereo partly drawn): the result in experiment [1], in experiment [2], in experiment [3], in experiment [4] and in experiment [7] was inactive. The pIC50 (commonly the negative decadic logarithm of the IC50, by convention in mol/L) in experiment [5] is 6.77; in experiment [6], 6.34.
Regarding `NC(=O)CC[C@H](NC(=O)[C@@H]1CC[C@@H]2CCN(C(=O)CCCCCC#Cc3cccc4c3CN(C3CCC(=O)NC3=O)C4=O)C[C@H](NC(=O)c3cc4cc(C(F)(F)P(=O)(O)O)ccc4[nH]3)C(=O)N21)C(=O)NC(c1ccccc1)c1ccccc1` (stereo partly drawn), the pIC50 in experiment [5] is 6.74; in experiment [6] it was 6.28.
